Calls of active or inactive are those of the source. The rule behind the calls is not given here.
Experiments:
[1] = target: Histone acetyltransferase p300 (Homo sapiens, UniProt Q09472); test: Inhibition of p300 (unknown origin) using H3 peptide and acetyl-coA as substrate by fluorometric assay
Method in brief: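 Fluorometric HAT kit assay with recombinant p300 core domain as enzyme and acetyl-CoA plus H3 histone peptide as substrates. Effectors were tested at 1 and 5 μM. HeLa nuclear extract served as positive control, and 0.5% DMSO was set as 100% activity.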

[2] = tested on: dsDNA; test: Binding affinity to 5'-ACTTATTCCATATAGA-3'/3'-TGAATAAGGTATATCT-5' dsDNA (unknown origin) assessed as change in melting temperature at 2.5 uM by spectrophotometric method; assay type: nucleic-acid assay
[3] = tested on: dsDNA; test: Binding affinity to 5'-ACTTATCCACTATAGA-3'/3'-TGAATAGGTGATATCT-5' dsDNA (unknown origin) assessed as change in melting temperature at 2.5 uM by spectrophotometric method; assay type: nucleic-acid assay
[4] = tested on: A549; test: Antiproliferative activity against human A549 cells at 0.1 to 10 uM after 96 hrs by WST8 assay; assay type: functional, cell-based
Method in brief: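 Cells seeded at 5×10^3 per well and grown 24 h at 37°C, 5% CO2. A549 medium was DMEM with 10% FBS and 2 mM L-glutamine. SW620 medium had 10% FBS and 1% penicillin/streptomycin. Medium was then replaced with conjugate at 0.1, 1, 5 or 10 μM for 96 h. WST-8 reagent was added and absorbance read at 450 nm. Results are mean ± SD.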

[5] = target: Cellular tumor antigen p53 (Homo sapiens) (UniProt P04637); test: Activation of p53 in human A549 cells assessed as upregulation of SPATA18 gene expression at 2 uM after 48 hrs by microarray analysis relative to control; assay type: cell-based
Chain of Cellular tumor antigen p53 (Homo sapiens) (P04637 whole entry, looked up): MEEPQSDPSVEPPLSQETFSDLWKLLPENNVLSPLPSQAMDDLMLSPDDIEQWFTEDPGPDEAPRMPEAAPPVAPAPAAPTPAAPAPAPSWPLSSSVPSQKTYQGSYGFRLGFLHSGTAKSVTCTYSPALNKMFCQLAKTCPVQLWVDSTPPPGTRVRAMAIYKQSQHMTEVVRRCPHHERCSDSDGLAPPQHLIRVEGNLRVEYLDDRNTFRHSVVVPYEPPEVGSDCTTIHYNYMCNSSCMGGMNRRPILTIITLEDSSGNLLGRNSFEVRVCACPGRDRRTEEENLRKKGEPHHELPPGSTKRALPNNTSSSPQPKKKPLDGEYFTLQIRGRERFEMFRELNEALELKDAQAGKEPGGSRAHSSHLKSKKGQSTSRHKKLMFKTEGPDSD
Method in brief: (§1)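 A549 cells plated at 2×10^5 cells/well, treated 48 h at 2 μM, with DMSO vehicle as control. Whole-genome transcriptional profiling followed the manufacturer's protocol. Total RNA integrity was checked by Bioanalyzer before arraying.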

[6] = target: Cellular tumor antigen p53 (Homo sapiens) (UniProt P04637); test: Activation of p53 in human A549 cells assessed as upregulation of EDA2R gene expression at 2 uM after 48 hrs by microarray analysis relative to control; assay type: cell-based; method in brief: as §1
[7] = tested on: A549; test: Upregulation of ABCA12 gene expression in human A549 cells at 2 uM after 48 hrs by microarray analysis relative to control; assay type: functional; method in brief: as §1
[8] = target: Cellular tumor antigen p53 (Homo sapiens) (UniProt P04637); test: Activation of p53 in human A549 cells assessed as upregulation of BTG2 gene expression at 2 uM after 48 hrs by microarray analysis relative to control; assay type: cell-based; method in brief: as §1
[9] = tested on: A549; test: Upregulation of MIR3189 gene expression in human A549 cells at 2 uM after 48 hrs by microarray analysis relative to control; assay type: functional; method in brief: as §1
[10] = tested on: A549; test: Upregulation of CDKN1A gene expression in human A549 cells at 2 uM after 48 hrs by microarray analysis relative to control; assay type: functional; method in brief: as §1
[11] = tested on: A549; test: Upregulation of SULF2 gene expression in human A549 cells at 2 uM after 48 hrs by microarray analysis relative to control; assay type: functional; method in brief: as §1
[12] = tested on: A549; test: Upregulation of WDR63 gene expression in human A549 cells at 2 uM after 48 hrs by microarray analysis relative to control; assay type: functional; method in brief: as §1
[13] = target: Cellular tumor antigen p53 (Homo sapiens) (UniProt P04637); test: Activation of p53 in human A549 cells assessed as upregulation of FDXR gene expression at 2 uM after 48 hrs by microarray analysis relative to control; assay type: cell-based; method in brief: as §1
[14] = target: Cellular tumor antigen p53 (Homo sapiens) (UniProt P04637); test: Activation of p53 in human A549 cells assessed as upregulation of MDM2 gene expression at 2 uM after 48 hrs by microarray analysis relative to control; assay type: cell-based; method in brief: as §1
[15] = tested on: A549; test: Upregulation of UIMC1 gene expression in human A549 cells at 2 uM after 48 hrs by microarray analysis relative to control; assay type: functional; method in brief: as §1
[16] = tested on: A549; test: Upregulation of MIR4713 gene expression in human A549 cells at 2 uM after 48 hrs by microarray analysis relative to control; assay type: functional; method in brief: as §1
[17] = target: Cellular tumor antigen p53 (Homo sapiens) (UniProt P04637); test: Activation of p53 in human A549 cells assessed as upregulation of SESN1 gene expression at 2 uM after 48 hrs by microarray analysis relative to control; assay type: cell-based; method in brief: as §1
[18] = tested on: A549; test: Upregulation of SCARNA7 gene expression in human A549 cells at 2 uM after 48 hrs by microarray analysis relative to control; assay type: functional; method in brief: as §1
[19] = tested on: A549; test: Upregulation of MIR3685 gene expression in human A549 cells at 2 uM after 48 hrs by microarray analysis relative to control; assay type: functional; method in brief: as §1
[20] = target: Cellular tumor antigen p53 (Homo sapiens) (UniProt P04637); test: Activation of p53 in human A549 cells assessed as upregulation of CYFIP2 gene expression at 2 uM after 48 hrs by microarray analysis relative to control; assay type: cell-based; method in brief: as §1
[21] = tested on: A549; test: Upregulation of POLH gene expression in human A549 cells at 2 uM after 48 hrs by microarray analysis relative to control; assay type: functional; method in brief: as §1
[22] = target: Cellular tumor antigen p53 (Homo sapiens) (UniProt P04637); test: Activation of p53 in human A549 cells assessed as upregulation of TP53INP1 gene expression at 2 uM after 48 hrs by microarray analysis relative to control; assay type: cell-based; method in brief: as §1
[23] = target: Cellular tumor antigen p53 (Homo sapiens) (UniProt P04637); test: Activation of p53 in human A549 cells assessed as upregulation of CD70 gene expression at 2 uM after 48 hrs by microarray analysis relative to control; assay type: cell-based; method in brief: as §1
[24] = target: Cellular tumor antigen p53 (Homo sapiens) (UniProt P04637); test: Activation of p53 in human A549 cells assessed as upregulation of FAS gene expression at 2 uM after 48 hrs by microarray analysis relative to control; assay type: cell-based; method in brief: as §1
[25] = tested on: A549; test: Upregulation of GDF15 gene expression in human A549 cells at 2 uM after 48 hrs by microarray analysis relative to control; assay type: functional; method in brief: as §1
[26] = tested on: A549; test: Upregulation of GAS6-AS1 gene expression in human A549 cells at 2 uM after 48 hrs by microarray analysis relative to control; assay type: functional; method in brief: as §1
[27] = tested on: A549; test: Upregulation of ANKRD1 gene expression in human A549 cells at 2 uM after 48 hrs by microarray analysis relative to control; assay type: functional; method in brief: as §1
[28] = target: Cellular tumor antigen p53 (Homo sapiens) (UniProt P04637); test: Activation of p53 in human A549 cells assessed as upregulation of DDB2 gene expression at 2 uM after 48 hrs by microarray analysis relative to control; assay type: cell-based; method in brief: as §1
[29] = tested on: A549; test: Upregulation of NEFL gene expression in human A549 cells at 2 uM after 48 hrs by microarray analysis relative to control; assay type: functional; method in brief: as §1
[30] = tested on: A549; test: Downregulation of SNORA9 gene expression in human A549 cells at 2 uM after 48 hrs by microarray analysis relative to control; assay type: functional; method in brief: as §1
[31] = tested on: A549; test: Downregulation of ALDH1L2 gene expression in human A549 cells at 2 uM after 48 hrs by microarray analysis relative to control; assay type: functional; method in brief: as §1
[32] = target: Cellular tumor antigen p53 (Homo sapiens) (UniProt P04637); test: Activation of p53 in human A549 cells assessed as downregulation of CARS gene expression at 2 uM after 48 hrs by microarray analysis relative to control; assay type: cell-based; method in brief: as §1
[33] = tested on: A549; test: Downregulation of ASNS gene expression in human A549 cells at 2 uM after 48 hrs by microarray analysis relative to control; assay type: functional; method in brief: as §1
[34] = tested on: A549; test: Downregulation of TAS2R30 gene expression in human A549 cells at 2 uM after 48 hrs by microarray analysis relative to control; assay type: functional; method in brief: as §1
[35] = target: Cellular tumor antigen p53 (Homo sapiens) (UniProt P04637); test: Activation of p53 in human A549 cells assessed as downregulation of STC2 gene expression at 2 uM after 48 hrs by microarray analysis relative to control; assay type: cell-based; method in brief: as §1
[36] = tested on: A549; test: Downregulation of ULBP1 gene expression in human A549 cells at 2 uM after 48 hrs by microarray analysis relative to control; assay type: functional; method in brief: as §1
[37] = tested on: A549; test: Downregulation of GUSBP3 gene expression in human A549 cells at 2 uM after 48 hrs by microarray analysis relative to control; assay type: functional; method in brief: as §1
[38] = target: Cellular tumor antigen p53 (Homo sapiens) (UniProt P04637); test: Activation of p53 in human A549 cells assessed as downregulation of CHAC1 gene expression at 2 uM after 48 hrs by microarray analysis relative to control; assay type: cell-based; method in brief: as §1
[39] = tested on: A549; test: Induction of apoptosis in human A549 cells at 2 uM after 48 hrs by Annexin V-FITC/ethidium homodimer-3/Hoechst 33342 staining based fluorescence microscopic method; assay type: functional, cell-based
Method in brief: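 A549 cells seeded in chamber slides at 2×10^4 cells/well and exposed to 2 μM for 48 h; vehicle control 0.1% DMSO. Cells were washed in binding buffer and stained with FITC-annexin V (apoptotic), ethidium homodimer III (necrotic) and Hoechst 33342 (all nuclei), then imaged by confocal fluorescence microscopy.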

Chain of Histone acetyltransferase p300 (Q09472 whole entry, the tested form may be a part): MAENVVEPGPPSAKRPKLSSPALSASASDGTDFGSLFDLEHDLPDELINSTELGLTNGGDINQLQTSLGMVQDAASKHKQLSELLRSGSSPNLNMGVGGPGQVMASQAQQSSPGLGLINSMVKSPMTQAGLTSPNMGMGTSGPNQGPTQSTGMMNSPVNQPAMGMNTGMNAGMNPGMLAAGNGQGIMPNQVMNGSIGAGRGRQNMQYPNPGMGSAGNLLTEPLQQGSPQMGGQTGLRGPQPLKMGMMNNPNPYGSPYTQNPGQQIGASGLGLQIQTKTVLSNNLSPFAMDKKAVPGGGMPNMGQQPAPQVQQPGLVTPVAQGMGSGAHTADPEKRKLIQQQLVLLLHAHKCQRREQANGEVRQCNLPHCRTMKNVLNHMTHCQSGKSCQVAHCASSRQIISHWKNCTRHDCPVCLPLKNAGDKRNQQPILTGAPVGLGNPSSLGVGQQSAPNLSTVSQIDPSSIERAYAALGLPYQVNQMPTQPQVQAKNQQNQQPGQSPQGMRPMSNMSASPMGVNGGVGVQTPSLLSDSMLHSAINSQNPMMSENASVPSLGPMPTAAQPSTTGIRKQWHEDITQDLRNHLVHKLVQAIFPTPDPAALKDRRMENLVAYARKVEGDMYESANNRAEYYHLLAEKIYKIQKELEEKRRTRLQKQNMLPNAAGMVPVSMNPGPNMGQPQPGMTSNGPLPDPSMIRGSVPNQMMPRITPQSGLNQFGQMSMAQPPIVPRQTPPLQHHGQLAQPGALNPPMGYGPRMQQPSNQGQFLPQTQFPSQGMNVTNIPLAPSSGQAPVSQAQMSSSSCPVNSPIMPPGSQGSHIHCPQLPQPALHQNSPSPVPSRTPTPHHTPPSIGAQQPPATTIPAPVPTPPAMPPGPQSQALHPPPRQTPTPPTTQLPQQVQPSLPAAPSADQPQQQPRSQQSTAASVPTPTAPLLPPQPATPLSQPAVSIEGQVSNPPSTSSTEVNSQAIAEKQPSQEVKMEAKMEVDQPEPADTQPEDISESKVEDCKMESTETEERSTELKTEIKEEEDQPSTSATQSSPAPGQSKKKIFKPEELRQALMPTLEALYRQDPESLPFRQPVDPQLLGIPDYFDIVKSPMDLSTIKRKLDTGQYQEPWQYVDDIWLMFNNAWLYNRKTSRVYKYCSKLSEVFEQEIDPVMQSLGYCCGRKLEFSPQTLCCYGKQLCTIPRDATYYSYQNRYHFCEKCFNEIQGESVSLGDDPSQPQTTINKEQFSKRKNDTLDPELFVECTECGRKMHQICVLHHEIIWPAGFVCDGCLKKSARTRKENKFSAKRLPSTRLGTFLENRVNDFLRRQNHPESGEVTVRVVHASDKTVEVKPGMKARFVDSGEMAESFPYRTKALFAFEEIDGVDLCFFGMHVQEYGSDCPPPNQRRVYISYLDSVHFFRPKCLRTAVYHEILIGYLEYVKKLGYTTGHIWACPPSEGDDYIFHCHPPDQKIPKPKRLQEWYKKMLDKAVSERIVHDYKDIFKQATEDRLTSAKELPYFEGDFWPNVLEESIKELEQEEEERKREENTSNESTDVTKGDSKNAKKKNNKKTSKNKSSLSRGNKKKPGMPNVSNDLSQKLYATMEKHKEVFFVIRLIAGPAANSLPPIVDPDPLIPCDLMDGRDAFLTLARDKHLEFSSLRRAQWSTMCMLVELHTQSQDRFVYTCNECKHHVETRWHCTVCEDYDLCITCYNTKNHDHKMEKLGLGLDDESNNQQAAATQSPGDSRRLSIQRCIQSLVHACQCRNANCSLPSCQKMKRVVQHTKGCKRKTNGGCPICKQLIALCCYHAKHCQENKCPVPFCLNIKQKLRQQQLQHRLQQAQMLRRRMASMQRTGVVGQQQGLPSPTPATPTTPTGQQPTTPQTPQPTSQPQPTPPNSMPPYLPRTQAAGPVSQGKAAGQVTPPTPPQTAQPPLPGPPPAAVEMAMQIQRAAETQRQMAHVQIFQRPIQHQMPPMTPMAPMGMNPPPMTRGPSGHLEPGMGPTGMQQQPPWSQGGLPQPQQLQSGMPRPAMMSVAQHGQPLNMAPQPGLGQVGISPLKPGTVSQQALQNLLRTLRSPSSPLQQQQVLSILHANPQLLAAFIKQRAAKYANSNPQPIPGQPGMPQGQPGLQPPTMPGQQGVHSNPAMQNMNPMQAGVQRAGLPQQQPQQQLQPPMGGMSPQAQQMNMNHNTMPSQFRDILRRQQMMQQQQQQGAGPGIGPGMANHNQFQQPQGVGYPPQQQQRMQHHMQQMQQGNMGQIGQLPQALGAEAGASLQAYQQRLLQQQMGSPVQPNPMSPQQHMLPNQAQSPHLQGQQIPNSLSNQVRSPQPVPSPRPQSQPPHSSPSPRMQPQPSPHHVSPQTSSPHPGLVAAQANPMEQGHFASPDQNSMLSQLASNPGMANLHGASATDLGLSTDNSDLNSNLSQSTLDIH

SMILES: CCCCCCCCCCCCCCOc1cc(OCCCCCC(=O)NCCC(=O)Nc2cc(C(=O)Nc3cn(C)c(C(=O)Nc4cn(C)c(C(=O)Nc5cc(C(=O)NCCCC(=O)Nc6cc(C(=O)Nc7cc(C(=O)Nc8cc(C(=O)Nc9cc(C(=O)NCCCN(C)C)n(C)c9)n(C)c8)n(C)c7)n(C)c6)n(C)c5)n4)n3)n(C)c2)cc(O)c1C(=O)O
- inhibition [1]: Dose-dependent effect

SMILES: CCCCCCCCCCCCCCCc1cccc(O)c1C(=O)O
- inhibition [1]: Dose-dependent effect

SMILES: CC1=NN(c2ccc(C(=O)NCCOCCOCC(=O)NCCC(=O)Nc3cn(C)c(C(=O)Nc4cc(C(=O)Nc5cn(C)c(C(=O)Nc6cn(C)c(C(=O)NCCCC(=O)Nc7cc(C(=O)Nc8cc(C(=O)Nc9cc(C(=O)Nc%10cc(C(=O)NCCCN(C)C)n(C)c%10)n(C)c9)n(C)c8)n(C)c7)n6)n5)n(C)c4)n3)cc2)C(=O)/C1=C/c1ccc(-c2cc(C)c(C)cc2[N+](=O)[O-])o1
- ΔTm [2]: 13.6 °C
- ΔTm [3]: 20.9 °C
- IC50 [1]: 3.9 to 4.2 µM
- Activity [4]: Active
- Activity [5]: inactive
- Activity [6]: inactive
- Activity [7]: inactive
- Activity [8]: inactive
- Activity [9]: inactive
- Activity [10]: inactive
- Activity [11]: inactive
- Activity [12]: inactive
- Activity [13]: inactive
- Activity [14]: inactive
- Activity [15]: inactive
- Activity [16]: inactive
- Activity [17]: inactive
- Activity [18]: inactive
- Activity [19]: inactive
- Activity [20]: inactive
- Activity [21]: inactive
- Activity [22]: inactive
- Activity [23]: inactive
- Activity [24]: inactive
- Activity [25]: inactive
- Activity [26]: inactive
- Activity [27]: inactive
- Activity [28]: inactive
- Activity [29]: inactive
- Activity [30]: inactive
- Activity [31]: inactive
- Activity [32]: inactive
- Activity [33]: inactive
- Activity [34]: inactive
- Activity [35]: inactive
- Activity [36]: inactive
- Activity [37]: inactive
- Activity [38]: inactive
- Activity [39]: inactive

SMILES: CC1=NN(c2ccc(C(=O)NCCOCCOCC(=O)NCCOCCOCC(=O)Nc3cc(C(=O)Nc4cn(C)c(C(=O)Nc5cn(C)c(C(=O)Nc6cc(C(=O)NCCCC(=O)Nc7cc(C(=O)Nc8cc(C(=O)Nc9cc(C(=O)Nc%10cc(C(=O)NCCCN(C)C)n(C)c%10)n(C)c9)n(C)c8)n(C)c7)n(C)c6)n5)n4)n(C)c3)cc2)C(=O)/C1=C/c1ccc(-c2cc(C)c(C)cc2[N+](=O)[O-])o1
- ΔTm [2]: 18.4 °C
- ΔTm [3]: 12.2 °C
- IC50 [1]: 3.9 to 4.2 µM
- Activity [4]: Active

From ChEMBL document CHEMBL4190249, “Antiproliferative and apoptotic activities of sequence-specific histone acetyltransferase inhibitors” (Eur J Med Chem, 2017)
